Consider 34 compounds from PubChem BioAssay AID602194 (The Scripps Research Institute Molecular Screening Center, 2012).

The structures appear in SMILES notation. The campaign covered roughly 2,400 compounds. About 140 (5.8%) were called active. These entries were drawn from the full list. Unmarked numbers belong to inactive results.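 Rule for the calls: active = mean activation across replicates exceeds the hit threshold derived in the earlier primary screen (cut at about 18% in these data); inactive = the rest.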

Mu-type opioid receptor (Homo sapiens) + Delta-type opioid receptor (Homo sapiens), sequence (P35372 whole entry, looked up): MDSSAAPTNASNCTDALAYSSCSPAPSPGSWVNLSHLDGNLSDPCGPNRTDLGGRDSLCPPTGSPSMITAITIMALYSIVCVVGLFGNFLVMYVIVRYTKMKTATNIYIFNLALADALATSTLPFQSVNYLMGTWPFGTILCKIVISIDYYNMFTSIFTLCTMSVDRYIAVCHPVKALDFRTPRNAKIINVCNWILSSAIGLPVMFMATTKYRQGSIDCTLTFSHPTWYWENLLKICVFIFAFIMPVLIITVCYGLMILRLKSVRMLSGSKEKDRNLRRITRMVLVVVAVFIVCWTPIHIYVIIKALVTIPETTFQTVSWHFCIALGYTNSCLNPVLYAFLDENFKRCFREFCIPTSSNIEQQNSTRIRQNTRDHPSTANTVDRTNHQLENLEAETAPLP
Mu-type opioid receptor (Homo sapiens) + Delta-type opioid receptor (Homo sapiens), sequence (P41143 whole entry, looked up): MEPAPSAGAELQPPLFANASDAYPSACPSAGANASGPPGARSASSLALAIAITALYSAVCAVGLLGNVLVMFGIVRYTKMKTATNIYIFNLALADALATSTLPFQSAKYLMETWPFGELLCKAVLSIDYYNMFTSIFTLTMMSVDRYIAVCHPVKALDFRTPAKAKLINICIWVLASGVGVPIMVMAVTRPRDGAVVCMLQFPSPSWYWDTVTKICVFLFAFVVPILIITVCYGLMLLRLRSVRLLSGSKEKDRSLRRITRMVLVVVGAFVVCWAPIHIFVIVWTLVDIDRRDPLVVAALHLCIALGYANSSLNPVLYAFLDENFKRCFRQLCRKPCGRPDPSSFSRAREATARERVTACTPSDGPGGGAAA

This test has as its target Mu-type opioid receptor (Homo sapiens) + Delta-type opioid receptor (Homo sapiens) (UniProt P35372+P41143). The experiment in a line: agonists of MOR-DOR heterodimerization, counter-screen for MC4R biased agonist project, cell-based, luminescence (AID 602194). Conditions: U2OS PathHunter beta-arrestin, beta-gal luminescence; at 9.2 µM; hits give high values; percent of deltorphin B response, DMSO zero. In short, it runs like this: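 Repeats: triplicate; Test system: U2OS Mu-Delta cell line; Benchmarks: Deltorphin B 0.9 µM final as 100%, DMSO only as 0%; Measured by: beta-gal complementation luminescence; Schedule: 3 h compound exposure at 37 °C, 1 h room-temperature readout; Dosing: single dose, 9.2 µM final nominal compound concentration.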
On the technique in general: The purpose of a counterscreen is to sort out artefacts and off-target activity.
For the compound `CCN(CC)C(=O)Oc1ccc(Br)cc1C(=O)Nc1ccc(F)c(Cl)c1`, the activation is 3.45%. Turning to `COc1ccc(C(N)c2csc(NC(=O)Nc3cccc(C(F)(F)F)c3)n2)cc1` (centres undefined), the activation is 13.5%. With `Cc1ccc(-c2csc(SCC(=O)Nc3cc(C)on3)n2)cc1` the figure was 7.19%.

As for `O=C(Nc1ccc2oc(-c3ccc4ccccc4c3)nc2c1)c1cccs1`, the activation is 5.63%.

As for `COc1cccc2sc(N(CCCN(C)C)C(=O)C(c3ccccc3)c3ccccc3)nc12`, the activation was 9.67%. Take `COc1cccc(CNCCc2c[nH]c3ccccc23)c1OCc1ccccc1F`: the activation is 39.6% (active). Turning to `S=C(NCCCc1cnc[nH]1)NCCCN(Cc1ccc(Cl)c(Cl)c1)c1ccc(Br)cn1`, the activation was 5.39%. As for `O=C1N/C(=C/c2cccn2-c2ccccc2)C(=O)N1c1cccc(Cl)c1`, the figure is 6.05%.

Regarding `CN(C)CCCN(C(=O)c1ccc(S(=O)(=O)N2CCCCCC2)cc1)c1nc2ccc(Br)cc2s1`, the activation was 16.5%. As for `O=C(OCc1cn(-c2ccc(Cl)c(Cl)c2)nn1)c1ccccc1Cl`, the figure is 3.56%; as for `COc1ccc2nc(NC(=O)c3ccc(Br)s3)sc2c1`, 8.88%; as for `CCCCCCCCCCOC(=O)Cn1c(COc2cccc(OC)c2)[n+](C)c2ccccc21`, 19.9% (active).

Consider `CC(=O)Nc1ccc(NC(=O)c2sc3nc4c(c(-c5ccc(C)cc5)c3c2N)CCC4)cc1`, for which the activation was 14.3%. On to `Cc1ccc(C(=O)Nc2ccc(NC(=O)c3cccs3)cc2)c(C)c1`, for which the activation was 6.51%. Consider `Cc1cccc(C)c1OC(=O)CSc1nnc(-c2ccccc2)o1`, for which the activation is 3.88%. As for `CN(C)C(=O)c1cccc(-c2cnc3c(NC=O)cc(-c4ccc(F)cc4)cn23)c1`, the figure is 1.45%; as for `Cc1ccccc1NC(=O)c1ccc(COc2ccc3c(C)cc(=O)oc3c2)cc1`, 12.7%; as for `COc1cc(/C=C2\Oc3ccc(C#Cc4ccc(O)cc4)cc3C2=O)cc(OC)c1`, 11.3%. With `Brc1ccc(-c2csc(N/N=C/c3cccnc3)n2)cc1` the figure was 5.84%; with `Cc1ccc(NC(=O)Nc2ccccc2)c(Br)c1`, 7.33%.

As to `Cc1ccc(-n2nc(C)c(/C=N/NC(=O)c3cccs3)c2Cl)cc1`, the activation was 7.37%.

Regarding `COc1c(Cl)cc(C(=O)Nc2ccc(Cl)cn2)cc1Cl`, the activation was 7.15%.

Regarding `COc1ccc(Cl)cc1-n1c(C)cc(C(=O)OCC(=O)N2CC(=O)Nc3ccccc32)c1C`, the activation was 3.77%. Regarding `C=CCn1c(SCC(=O)c2ccc(Br)cc2)nnc1C(C)NC(=O)Cc1ccc(OC)cc1` (centres undefined), the activation is 7.14%. As to `Cc1ccc(-n2cc3ccc([N+](=O)[O-])cc3n2)cc1`, the activation is 7.27%. Regarding `O=C(N/N=C/c1ccc(OC(=O)c2ccccc2Cl)cc1)c1ccc(O)cc1`, the activation was 6.45%. As for `COc1ccc(-c2cc(NC=O)c3ncc(-c4ccccc4)n3c2)cc1OC`, the figure is 3.12%. As for `CCN1CCC2(CC1)N=C(c1ccc(F)cc1)C(=S)N2C(=O)c1ccc(C)cc1`, the activation was 52% (active). As for `COc1cc(/C=C(\C#N)C(=O)Nc2ccc3ccccc3c2)c([N+](=O)[O-])cc1OC`, the figure is 10.3%; as for `Cc1cc(C)cc(C(=O)OCC(=O)NCCNC(=O)COC(=O)c2cc(C)cc(C)c2)c1`, 3.35%; as for `COc1cccc(CNC(=O)c2nnn(CC(=O)Nc3cc(Cl)ccc3C)c2N)c1`, 11.8%. With `O=C(COC(=O)c1cccc(Br)c1)Nc1cccc2c1C(=O)c1ccccc1C2=O` the figure was 6.2%. With `COCCNc1nc(Nc2ccccc2Cl)c2sc(-c3ccccc3)cc2n1` the figure was 5.13%. Turning to `COc1ccc(C(=O)c2oc3ccc(Br)cc3c2NC(C)=O)cc1`, the activation is 1.7%.
